≈ marks a conversion by molar mass, not a printed value.
Assays:
[1] = tested on: Staphylococcus aureus; experiment: Antibacterial activity against multidrug-resistant Staphylococcus aureus isolate 2516 by broth microdilution assay; assay type: functional
Summary of the method: (§1)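 Broth microdilution MIC per CLSI guidelines against clinical MRSA isolates, for β-lactams and test compound alone and in combination. Compounds were dissolved in DMSO. Growth was read by eye, in duplicate. FIC index = FIC(compound) + FIC(drug); synergy defined as FIC index ≤0.5.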

[2] = tested on: Staphylococcus aureus; experiment: Antibacterial activity against multidrug-resistant Staphylococcus aureus isolate 1136 by broth microdilution assay; assay type: functional; summary of the method: as §1
[3] = tested on: Staphylococcus aureus; experiment: Antibacterial activity against multidrug-resistant Staphylococcus aureus isolate 3411 by broth microdilution assay; assay type: functional; summary of the method: as §1
[4] = tested on: Staphylococcus aureus; experiment: Antibacterial activity against multidrug-resistant Staphylococcus aureus isolate 1344 by broth microdilution assay; assay type: functional; summary of the method: as §1
[5] = tested on: Staphylococcus aureus; experiment: Antibacterial activity against multidrug-resistant Staphylococcus aureus isolate 417 by broth microdilution assay; assay type: functional; summary of the method: as §1
[6] = tested on: Staphylococcus aureus; experiment: Antibacterial activity against multidrug-resistant Staphylococcus aureus isolate 2973 by broth microdilution assay; assay type: functional; summary of the method: as §1
[7] = tested on: Staphylococcus aureus; experiment: Antibacterial activity against multidrug-resistant Staphylococcus aureus isolate 2490 by broth microdilution assay; assay type: functional; summary of the method: as §1
[8] = tested on: Staphylococcus aureus; experiment: Antibacterial activity against multidrug-resistant Staphylococcus aureus isolate 2901 by broth microdilution assay; assay type: functional; summary of the method: as §1
[9] = tested on: Staphylococcus aureus; experiment: Antibacterial activity against multidrug-resistant Staphylococcus aureus isolate 774 by broth microdilution assay; assay type: functional; summary of the method: as §1
[10] = tested on: Staphylococcus aureus; experiment: Antibacterial activity against multidrug-resistant Staphylococcus aureus isolate 2728 by broth microdilution assay; assay type: functional; summary of the method: as §1
[11] = tested on: Staphylococcus aureus; experiment: Antibacterial activity against multidrug-resistant Staphylococcus aureus isolate 3589 by broth microdilution assay; assay type: functional; summary of the method: as §1
[12] = tested on: Staphylococcus aureus; experiment: Antibacterial activity against multidrug-resistant Staphylococcus aureus isolate 358 by broth microdilution assay; assay type: functional; summary of the method: as §1
[13] = tested on: Staphylococcus aureus; experiment: Antibacterial activity against multidrug-resistant Staphylococcus aureus isolate 3580 by broth microdilution assay; assay type: functional; summary of the method: as §1
[14] = tested on: Staphylococcus aureus; experiment: Antibacterial activity against multidrug-resistant Staphylococcus aureus isolate 3267 by broth microdilution assay; assay type: functional; summary of the method: as §1
[15] = tested on: Staphylococcus aureus; experiment: Antibacterial activity against multidrug-resistant Staphylococcus aureus isolate 85 by broth microdilution assay; assay type: functional; summary of the method: as §1
[16] = tested on: Staphylococcus aureus; experiment: Antibacterial activity against multidrug-resistant Staphylococcus aureus isolate 2224 by broth microdilution assay; assay type: functional; summary of the method: as §1
[17] = tested on: Staphylococcus aureus; experiment: Antibacterial activity against multidrug-resistant Staphylococcus aureus isolate 200 by broth microdilution assay; assay type: functional; summary of the method: as §1
[18] = tested on: Staphylococcus aureus; experiment: Antibacterial activity against multidrug-resistant Staphylococcus aureus isolate 256 by broth microdilution assay; assay type: functional; summary of the method: as §1
[19] = tested on: Staphylococcus aureus; experiment: Antibacterial activity against multidrug-resistant Staphylococcus aureus isolate 1449 by broth microdilution assay; assay type: functional; summary of the method: as §1
[20] = tested on: Staphylococcus aureus; experiment: Antibacterial activity against multidrug-resistant Staphylococcus aureus isolate 2919 by broth microdilution assay; assay type: functional; summary of the method: as §1
[21] = tested on: Staphylococcus aureus; experiment: Antibacterial activity against multidrug-resistant Staphylococcus aureus isolate 1402 by broth microdilution assay; assay type: functional; summary of the method: as §1
[22] = tested on: Staphylococcus aureus; experiment: Antibacterial activity against multidrug-resistant Staphylococcus aureus isolate 231 by broth microdilution assay; assay type: functional; summary of the method: as §1
[23] = tested on: Staphylococcus aureus; experiment: Antibacterial activity against multidrug-resistant Staphylococcus aureus isolate 2895 by broth microdilution assay; assay type: functional; summary of the method: as §1
[24] = tested on: Staphylococcus aureus; experiment: Antibacterial activity against multidrug-resistant Staphylococcus aureus isolate 1749 by broth microdilution assay; assay type: functional; summary of the method: as §1
[25] = tested on: Staphylococcus aureus; experiment: Antibacterial activity against multidrug-resistant Staphylococcus aureus isolate 3332 by broth microdilution assay; assay type: functional; summary of the method: as §1
[26] = tested on: Staphylococcus aureus; experiment: Antibacterial activity against multidrug-resistant Staphylococcus aureus isolate 254 by broth microdilution assay; assay type: functional; summary of the method: as §1
[27] = tested on: Staphylococcus aureus; experiment: Antibacterial activity against multidrug-resistant Staphylococcus aureus isolate 757 by broth microdilution assay; assay type: functional; summary of the method: as §1
[28] = tested on: Staphylococcus aureus; experiment: Antibacterial activity against multidrug-resistant Staphylococcus aureus isolate 1717 by broth microdilution assay; assay type: functional; summary of the method: as §1
[29] = tested on: L929; experiment: Cytotoxicity against mouse L929 cells by MTS assay; assay type: cell-based
Summary of the method: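 MTS assay on L929 mouse fibroblasts; IC50 reported as the average of three independent measurements.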

[30] = tested on: Staphylococcus aureus; experiment: Antibacterial activity against Staphylococcus aureus ATCC 29213 by broth microdilution assay; assay type: functional
Summary of the method: (§2)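 Broth microdilution per CLSI guidelines; compounds dissolved in DMSO; single agents tested; growth inhibition read by eye; run in duplicate (table footnote states at least triplicates).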

[31] = Selective index, ratio of IC50 for mouse L929 cells to MIC for Staphylococcus aureus ATCC 29213
Summary of the method: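 Selectivity index calculated as L929 IC50 (μM) divided by S. aureus MIC (μM).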

[32] = tested on: Escherichia coli; experiment: Antibacterial activity against Escherichia coli ATCC 25922 by broth microdilution assay; assay type: functional; summary of the method: as §2

| SMILES | MIC [1] | MIC [2] | MIC [3] | MIC [4] | MIC [5] | MIC [6] | MIC [7] | MIC [8] | MIC [9] | MIC [10] | MIC [11] | MIC [12] | MIC [13] | MIC [14] | MIC [15] | MIC [16] | MIC [17] | MIC [18] | MIC [19] | MIC [20] | also measured |
| --- | --- | --- | --- | --- | --- | --- | --- | --- | --- | --- | --- | --- | --- | --- | --- | --- | --- | --- | --- | --- | --- |
| COc1cccc(OC)c1C(=O)N[C@@H]1C(=O)N2[C@@H]1SC(C)(C)[C@@H]2C(=O)O [METHICILLIN] | 64 µg/mL (≈ 168 µM) | 64 µg/mL (≈ 168 µM) | 128 µg/mL (≈ 336 µM) | 256 µg/mL (≈ 673 µM) | 1020 µg/mL (≈ 2690 µM) | 16 µg/mL (≈ 42.1 µM) | 1020 µg/mL (≈ 2690 µM) | 256 µg/mL (≈ 673 µM) | 16 µg/mL (≈ 42.1 µM) | 32 µg/mL (≈ 84.1 µM) | 256 µg/mL (≈ 673 µM) | 16 µg/mL (≈ 42.1 µM) | 16 µg/mL (≈ 42.1 µM) | 64 µg/mL (≈ 168 µM) | 8 µg/mL (≈ 21 µM) | 16 µg/mL (≈ 42.1 µM) | 16 µg/mL (≈ 42.1 µM) | 128 µg/mL (≈ 336 µM) | 8 µg/mL (≈ 21 µM) | 32 µg/mL (≈ 84.1 µM) | MIC [21]: 32 µg/mL (≈ 84.1 µM); MIC [22]: 1020 µg/mL (≈ 2690 µM); MIC [23]: 64 µg/mL (≈ 168 µM); MIC [24]: 32 µg/mL (≈ 84.1 µM); MIC [25]: 128 µg/mL (≈ 336 µM); MIC [26]: 1020 µg/mL (≈ 2690 µM); MIC [27]: 64 µg/mL (≈ 168 µM); MIC [28]: 16 µg/mL (≈ 42.1 µM) |
| Cc1onc(-c2ccccc2Cl)c1C(=O)N[C@@H]1C(=O)N2[C@@H]1SC(C)(C)[C@@H]2C(=O)O [CLOXACILLIN] | 16 µg/mL (≈ 36.7 µM) | 8 µg/mL (≈ 18.4 µM) | 32 µg/mL (≈ 73.4 µM) | 16 µg/mL (≈ 36.7 µM) | 64 µg/mL (≈ 147 µM) | 16 µg/mL (≈ 36.7 µM) | 2 µg/mL (≈ 4.59 µM) | 2 µg/mL (≈ 4.59 µM) | 2 µg/mL (≈ 4.59 µM) | 1 µg/mL (≈ 2.29 µM) | 32 µg/mL (≈ 73.4 µM) | 1 µg/mL (≈ 2.29 µM) | 2 µg/mL (≈ 4.59 µM) | 4 µg/mL (≈ 9.18 µM) | 0.5 µg/mL (≈ 1.15 µM) | 8 µg/mL (≈ 18.4 µM) | 1 µg/mL (≈ 2.29 µM) | 8 µg/mL (≈ 18.4 µM) | 1 µg/mL (≈ 2.29 µM) | 4 µg/mL (≈ 9.18 µM) | MIC [21]: 2 µg/mL (≈ 4.59 µM); MIC [22]: 64 µg/mL (≈ 147 µM); MIC [23]: 8 µg/mL (≈ 18.4 µM); MIC [24]: 0.5 µg/mL (≈ 1.15 µM); MIC [25]: 8 µg/mL (≈ 18.4 µM); MIC [26]: 32 µg/mL (≈ 73.4 µM); MIC [27]: 8 µg/mL (≈ 18.4 µM); MIC [28]: 0.5 µg/mL (≈ 1.15 µM) |
| CCCCCOc1cccc(CNc2ccc(F)c(C(N)=O)c2F)c1 |  |  |  |  |  |  |  |  |  |  |  |  |  |  |  |  |  |  |  |  | IC50 [29]: 87 µM; MIC [30]: 50 µM (≈ 17.4 µg/mL); Selectivity Index [31]: 2; MIC [32]: > 64 µg/mL |
| CC1(C)S[C@@H]2[C@H](NC(=O)[C@H](N)c3ccc(O)cc3)C(=O)N2[C@H]1C(=O)O [AMOXICILLIN] | 64 µg/mL (≈ 175 µM) | 512 µg/mL (≈ 1400 µM) | 256 µg/mL (≈ 701 µM) | 128 µg/mL (≈ 350 µM) | 512 µg/mL (≈ 1400 µM) | 512 µg/mL (≈ 1400 µM) | 128 µg/mL (≈ 350 µM) | 512 µg/mL (≈ 1400 µM) | 512 µg/mL (≈ 1400 µM) | 512 µg/mL (≈ 1400 µM) | 128 µg/mL (≈ 350 µM) | 256 µg/mL (≈ 701 µM) | 256 µg/mL (≈ 701 µM) | 8 µg/mL (≈ 21.9 µM) | 256 µg/mL (≈ 701 µM) | 512 µg/mL (≈ 1400 µM) | 512 µg/mL (≈ 1400 µM) | 256 µg/mL (≈ 701 µM) | 2 µg/mL (≈ 5.47 µM) | 1020 µg/mL (≈ 2800 µM) | MIC [21]: 256 µg/mL (≈ 701 µM); MIC [22]: 256 µg/mL (≈ 701 µM); MIC [23]: 256 µg/mL (≈ 701 µM); MIC [24]: 64 µg/mL (≈ 175 µM); MIC [25]: 64 µg/mL (≈ 175 µM); MIC [26]: 128 µg/mL (≈ 350 µM); MIC [27]: 8 µg/mL (≈ 21.9 µM); MIC [28]: 32 µg/mL (≈ 87.6 µM) |
| CCCCOc1cccc(CNc2ccc(F)c(C(N)=O)c2F)c1 |  |  |  |  |  |  |  |  |  |  |  |  |  |  |  |  |  |  |  |  | IC50 [29]: 99 µM; MIC [30]: 50 µM (≈ 16.7 µg/mL); Selectivity Index [31]: 2; MIC [32]: > 64 µg/mL |

From ChEMBL document CHEMBL4330069, “Boosting the efficacy of anti-MRSA β-lactam antibiotics via an easily accessible, non-cytotoxic and orally bioavailable FtsZ inhibitor” (Eur J Med Chem, 2019)
